Laboratory results published in publication PMC4452124 (Toxicology research, 2014).
Like-named read-outs stand apart in the source and are kept apart here.

How the values were obtained:
[1] = biological target: T1, human BCRP (Homo sapiens, UniProt Q9UNQ0); assay: biochemical
T1 sequence (Q9UNQ0 1-655): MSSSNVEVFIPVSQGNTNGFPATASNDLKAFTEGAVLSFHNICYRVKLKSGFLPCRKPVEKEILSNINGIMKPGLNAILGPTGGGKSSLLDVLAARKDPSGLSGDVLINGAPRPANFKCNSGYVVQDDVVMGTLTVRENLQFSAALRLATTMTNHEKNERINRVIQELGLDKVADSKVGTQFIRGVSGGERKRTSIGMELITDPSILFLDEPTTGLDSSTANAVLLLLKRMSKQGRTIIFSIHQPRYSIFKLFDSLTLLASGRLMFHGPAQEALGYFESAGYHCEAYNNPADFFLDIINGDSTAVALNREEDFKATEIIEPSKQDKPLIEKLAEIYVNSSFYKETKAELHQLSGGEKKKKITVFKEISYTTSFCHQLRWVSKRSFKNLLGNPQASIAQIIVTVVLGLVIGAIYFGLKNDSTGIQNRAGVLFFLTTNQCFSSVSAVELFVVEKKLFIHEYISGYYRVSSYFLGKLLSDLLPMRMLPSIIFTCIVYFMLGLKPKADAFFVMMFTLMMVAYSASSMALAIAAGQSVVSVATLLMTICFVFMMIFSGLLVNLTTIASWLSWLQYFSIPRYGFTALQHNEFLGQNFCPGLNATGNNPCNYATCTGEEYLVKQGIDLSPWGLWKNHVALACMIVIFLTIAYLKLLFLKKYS

[2] = biological target: T1, human BCRP; assay: biochemical; remark: listed apart in the source
[3] = biological target: T2, BCRP in BeWo cells (Homo sapiens, UniProt Q9UNQ0)
T2 sequence (Q9UNQ0 1-655): T1 sequence (Q9UNQ0 1-655)

[4] = biological target: T1, human BCRP; assay: BCRP ATPase assay, activation of baseline activity; assay type: biochemical; conditions: absence of sulfasalazine
[5] = biological target: T1, human BCRP
[6] = tested on: BCRP (Q141K variant); assay: alamarBlue cell viability, HEK cells expressing Q141K BCRP; assay type: cell-based; conditions: human
[7] = tested on: BCRP (wild-type); assay: alamarBlue cell viability, HEK cells expressing WT BCRP; assay type: cell-based; conditions: human
[8] = alamarBlue cell viability, HEK cells expressing empty vector; assay type: cell-based; conditions: human
[9] = tested on: BCRP protein expression in BeWo cells; assay: Western blot of BCRP protein in BeWo cells after zearalenone exposure; assay type: cell-based, human; conditions: 48 h, 1 or 10 μM
Outline: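 BeWo choriocarcinoma cells grown in DMEM F-12 with 10% FBS and 1% penicillin-streptomycin at 37°C, 5% CO2, used at 80–90% confluence, then exposed to test compound (0, 1 or 10 μM). Lysate protein measured by BCA; 5 μg resolved on 4–12% Bis-Tris SDS gels and probed for BCRP (~72 kDa), with β-actin as loading control. Bands semi-quantified.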

[10] = biological target: T2, BCRP in BeWo cells; assay: Intracellular zearalenone accumulation by ELISA in BeWo cells; assay type: cell-based; conditions: zearalenone 10 μM, Ko143 1 μM
[11] = biological target: T3, Bcrp (Mus musculus, UniProt Q7TMS5); assay: Pilot study of plasma zearalenone in Bcrp-null versus wild-type mice; assay type: in vivo; conditions: after oral dosing, pilot studies, data not shown
T3 sequence (Q7TMS5 1-657): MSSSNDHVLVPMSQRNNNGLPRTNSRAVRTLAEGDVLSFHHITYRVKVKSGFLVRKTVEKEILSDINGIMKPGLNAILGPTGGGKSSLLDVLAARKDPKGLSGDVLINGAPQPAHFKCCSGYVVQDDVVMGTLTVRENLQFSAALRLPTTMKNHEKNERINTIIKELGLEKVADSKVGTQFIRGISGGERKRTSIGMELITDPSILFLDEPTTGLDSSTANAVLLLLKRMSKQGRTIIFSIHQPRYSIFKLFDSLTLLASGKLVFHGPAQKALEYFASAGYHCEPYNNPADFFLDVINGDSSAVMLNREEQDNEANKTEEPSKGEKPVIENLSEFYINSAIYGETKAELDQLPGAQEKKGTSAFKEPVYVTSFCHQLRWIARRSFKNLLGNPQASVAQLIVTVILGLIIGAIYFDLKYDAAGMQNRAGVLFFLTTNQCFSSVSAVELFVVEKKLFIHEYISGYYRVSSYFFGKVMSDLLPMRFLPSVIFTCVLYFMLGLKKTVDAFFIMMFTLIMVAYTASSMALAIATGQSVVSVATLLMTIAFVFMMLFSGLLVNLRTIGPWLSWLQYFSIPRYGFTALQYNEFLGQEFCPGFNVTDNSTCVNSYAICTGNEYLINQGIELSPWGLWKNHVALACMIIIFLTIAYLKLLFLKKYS

[12] = biological target: T4, WT BCRP in HEK cells (Homo sapiens, UniProt Q9UNQ0); assay: Hoechst 33342 fluorescent substrate transport assay in WT BCRP HEK cells; assay type: cell-based; conditions: Hoechst 33342 7 μM
T4 sequence (Q9UNQ0 1-655): T1 sequence (Q9UNQ0 1-655)

[13] = Inhibitory Concentration (IC50) Vesicle Assay, Lucifer yellow (50 μM) transport, 2 min, 37°C
[14] = BeWo cells, Hoechst 33342 15 μM

SMILES	IC50 [1, 13] [µM]	IC50 [2] [µM]	Concentration that increased intracellular Hoechst 33342 fluorescence [3, 14] [µM]	other results
Fc1ccc([C@]2(Cn3cncn3)O[C@H]2c2ccccc2Cl)cc1 (racemic) [Epoxiconazole, epoxiconazole]	64.7	> 100	–	–
CC(C)(c1ccc(O)cc1)c1ccc(O)cc1 [Bisphenol A, bisphenol A]	55.5	> 100	50	–
O=c1c(-c2ccc(O)cc2)coc2cc(O)cc(O)c12 [Genistein, genistein]	–	–	–	IC50 ([1]; Inhibitory Concentration (IC50) Vesicle Assay): 1.9 µM; Concentration that increased intracellular Hoechst 33342 fluorescence ([3]; human): ≥ 10 µM; Increase in retention of Hoechst 33342 ([3]; human): 50–100%; Concentration that stimulated baseline ATPase activity [4]: ≥ 0.01 µM; Change in BCRP-mediated ATPase activity [5]: no change in ATPase activity was detected
COc1ccc(C(c2ccc(OC)cc2)C(Cl)(Cl)Cl)cc1 [Methoxychlor, methoxychlor]	38	5.2	100	–
O=C1c2c(O)ccc(O)c2C(=O)c2c(NCCNCCO)ccc(NCCNCCO)c21 [Mitoxantrone, mitoxantrone, reference compound]	–	–	–	CC50 [6]: 1140 nM; CC50 [7]: 3.19 µM; CC50 [8]: 340 nM
CCCCC(C#N)(Cn1cncn1)c1ccc(Cl)cc1 (stereo not drawn) [Myclobutanil, myclobutanil]	62.7	79	–	–
CCCN(CCOc1c(Cl)cc(Cl)cc1Cl)C(=O)n1ccnc1 [Prochloraz, prochloraz]	18.7	42.6	–	–
C#CCOS(=O)OC1CCCCC1Oc1ccc(C(C)(C)C)cc1 (stereo not drawn) [Propargite, propargite]	31.8	2.6	–	–
CCCC1COC(Cn2cncn2)(c2ccc(Cl)cc2Cl)O1 (stereo not drawn) [Propiconazole, propiconazole]	51.3	63.6	–	–
CC(C)(C)C(O)(CCc1ccc(Cl)cc1)Cn1cncn1 (stereo not drawn) [Tebuconazole, tebuconazole]	41.1	> 100	–	–
CCC[CH2][Sn]([CH2]CCC)[CH2]CCC [Tributyltin, tributyltin]	–	–	≥ 10	IC50 ([1]; read-out: Inhibitory Concentration (IC50) Vesicle Assay, Lucifer yellow (50 μM) transport, 2 min, 37°C): 30.5 µM; Increase in retention of Hoechst 33342 ([3]; BeWo cells): 50–100%
C[C@H]1CCCC(=O)CCC/C=C/c2cc(O)cc(O)c2C(=O)O1 [Zearalenone, zearalenone]	4.8	40.6	50	Effect on BCRP protein expression [9]: did not alter BCRP protein expression; CC50 at 72 h [6]: 40.6 µM; Increase of intracellular zearalenone levels on BCRP inhibition with Ko143 [10]: 2.7 fold; Plasma zearalenone levels, Bcrp-null mice compared to wild-types [11]: ~ 10 fold; CC50 at 72 h [7]: 171 µM; Concentrations that increased Hoechst accumulation [12]: 10 to 100 µM; CC50 at 72 h [8]: 45.6 µM
